How the values were obtained:
Format in all cases: functional
Hepatocyte [1] = experiment: Hepatoprotective activity against D-galactosamine/TNFalpha-induced cell death in mouse hepatocytes assessed cell survival rate at 50 uM administered before 30 mins of TNFalpha challenge measured after 18 hrs by MTT assay
Summary of the method: (§1)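 Primary mouse hepatocytes, isolated by collagenase perfusion, were cultured in William's E medium with 10% calf serum, dexamethasone and insulin at 1.5×10^4 cells/well. TNF-α (100 ng/mL) was added 30 min later. Viability was read by MTT after 18 h. Values are mean ± SD, n = 4 (normal and control n = 8), with Student's t-test versus control.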

Hepatocyte [2] = experiment: Hepatoprotective activity in mouse hepatocytes assessed protection against D-galactosamine/TNFalpha-induced cell death at 12.5 uM administered before 30 mins of TNFalpha challenge measured after 18 hrs; summary of the method: as §1
Hepatocyte [3] = experiment: Hepatoprotective activity in mouse hepatocytes assessed protection against D-galactosamine/TNFalpha-induced cell death at 25 uM administered before 30 mins of TNFalpha challenge measured after 18 hrs; summary of the method: as §1
Hepatocyte [4] = experiment: Hepatoprotective activity in mouse hepatocytes assessed protection against D-galactosamine/TNFalpha-induced cell death at 50 uM administered before 30 mins of TNFalpha challenge measured after 18 hrs; summary of the method: as §1
Hepatocyte [5] = experiment: Hepatoprotective activity in mouse hepatocytes assessed inhibition of D-galactosamine/TNFalpha-induced cell death dosed administered before 30 mins of TNFalpha challenge measured after 18 hrs; summary of the method: as §1
Hepatocyte [6] = experiment: Hepatoprotective activity in mouse hepatocytes assessed inhibition of D-galactosamine/TNFalpha-induced cell death at 12.5 uM administered before 30 mins of TNFalpha challenge measured after 18 hrs; summary of the method: as §1
Hepatocyte [7] = experiment: Hepatoprotective activity in mouse hepatocytes assessed inhibition of D-galactosamine/TNFalpha-induced cell death at 25 uM administered before 30 mins of TNFalpha challenge measured after 18 hrs; summary of the method: as §1
Hepatocyte [8] = experiment: Hepatoprotective activity in mouse hepatocytes assessed inhibition of D-galactosamine/TNFalpha-induced cell death at 50 uM administered before 30 mins of TNFalpha challenge measured after 18 hrs; summary of the method: as §1
Hepatocyte [9] = experiment: Hepatoprotective activity against D-galactosamine/TNFalpha-induced cell death in mouse hepatocytes assessed cell survival rate at 12.5 uM administered before 30 mins of TNFalpha challenge measured after 18 hrs by MTT assay; summary of the method: as §1
Hepatocyte [10] = experiment: Hepatoprotective activity against D-galactosamine/TNFalpha-induced cell death in mouse hepatocytes assessed cell survival rate at 25 uM administered before 30 mins of TNFalpha challenge measured after 18 hrs by MTT assay; summary of the method: as §1
Hepatocyte [11] = experiment: Hepatoprotective activity in mouse hepatocytes assessed protection against D-galactosamine/TNFalpha-induced cell death at 100 uM administered before 30 mins of TNFalpha challenge measured after 18 hrs; summary of the method: as §1
Hepatocyte [12] = experiment: Hepatoprotective activity in mouse hepatocytes assessed protection against D-galactosamine/TNFalpha-induced cell death at 200 uM administered before 30 mins of TNFalpha challenge measured after 18 hrs; summary of the method: as §1
Hepatocyte [13] = experiment: Hepatoprotective activity in mouse hepatocytes assessed inhibition of D-galactosamine/TNFalpha-induced cell death at 100 uM administered before 30 mins of TNFalpha challenge measured after 18 hrs; summary of the method: as §1
Hepatocyte [14] = experiment: Hepatoprotective activity in mouse hepatocytes assessed inhibition of D-galactosamine/TNFalpha-induced cell death at 200 uM administered before 30 mins of TNFalpha challenge measured after 18 hrs; summary of the method: as §1
Hepatocyte [15] = experiment: Hepatoprotective activity against D-galactosamine/TNFalpha-induced cell death in mouse hepatocytes assessed cell survival rate at 100 uM administered before 30 mins of TNFalpha challenge measured after 18 hrs by MTT assay; summary of the method: as §1
Hepatocyte [16] = experiment: Hepatoprotective activity against D-galactosamine/TNFalpha-induced cell death in mouse hepatocytes assessed cell survival rate at 200 uM administered before 30 mins of TNFalpha challenge measured after 18 hrs by MTT assay; summary of the method: as §1

SMILES | Survival (Hepatocyte [1]) | Activity (Hepatocyte [2]) | Activity (Hepatocyte [3]) | Activity (Hepatocyte [4]) | IC50 (Hepatocyte [5]) | inhibition (INH) (Hepatocyte [6]) | inhibition (INH) (Hepatocyte [7]) | inhibition (INH) (Hepatocyte [8]) | Survival (Hepatocyte [9]) | Survival (Hepatocyte [10]) | Activity (Hepatocyte [11]) | Activity (Hepatocyte [12]) | inhibition (INH) (Hepatocyte [13]) | inhibition (INH) (Hepatocyte [14]) | Survival (Hepatocyte [15]) | Survival (Hepatocyte [16])
COc1cc(C2Oc3cc([C@H]4Oc5cc(O)cc(O)c5C(=O)[C@@H]4O)ccc3OC2CO)ccc1O (stereo partly drawn) [SILIBININ] | 75% | 17.3% | 42.8% | 64.3% | 14 µM | 43.4% | 99.7% | 149.7% | 43.1% | 60% | – | – | – | – | – | –
CC(C)(O)[C@@H]1CC[C@@](C)([C@H]2CC[C@]3(C)[C@@H]2[C@H](O)C[C@@H]2[C@@]4(C)CC[C@H](O)C(C)(C)[C@@H]4[C@@H](O[C@@H]4O[C@H](CO)[C@@H](O)[C@H](O)[C@H]4O)C[C@]23C)O1 | 39.4% | – | – | 13.6% | 74.8 µM | – | – | 31.8% | – | – | 26.8% | 39% | 62.8% | 91.5% | 48.7% | 57.2%
CC(C)=CCC[C@](C)(O)[C@H]1CC[C@]2(C)[C@@H]1[C@H](O)C[C@@H]1[C@@]3(C)CC[C@H](O)C(C)(C)[C@@H]3[C@@H](O[C@@H]3O[C@H](CO)[C@@H](O)[C@H](O)[C@H]3O)C[C@]12C [GINSENOSIDE RH1] | 38.1% | – | – | 11.7% | 105 µM | – | – | 27.4% | – | – | 15.6% | 34.3% | 36.6% | 80.5% | 40.8% | 54%
CC(C)(O)[C@@H]1CC[C@@](C)([C@H]2CC[C@]3(C)[C@@H]2[C@H](O)C[C@@H]2[C@@]4(C)CC[C@H](O)C(C)(C)[C@@H]4[C@@H](O[C@@H]4O[C@H](CO)[C@@H](O)[C@H](O)[C@H]4O[C@@H]4OC[C@@H](O)[C@H](O)[C@H]4O)C[C@]23C)O1 [MAJONOSIDE R2] | 41.1% | – | – | 16% | 82.4 µM | – | – | 37.5% | – | – | 19.3% | 35.5% | 55.2% | 83.3% | 46.4% | 54.8%
CC(C)=CCC[C@](C)(O[C@@H]1O[C@H](CO)[C@@H](O)[C@H](O)[C@H]1O)[C@H]1CC[C@]2(C)[C@@H]1[C@H](O)C[C@@H]1[C@@]3(C)CC[C@H](O)C(C)(C)[C@@H]3[C@@H](O[C@@H]3O[C@H](CO)[C@@H](O)[C@H](O)[C@H]3O[C@@H]3O[C@@H](C)[C@H](O)[C@@H](O)[C@H]3O)C[C@]12C [GINSENOSIDE RE] | 36.4% | – | – | 8.9% | 119 µM | – | – | 21.1% | – | – | 15.9% | 31.9% | 37% | 74.3% | 41.2% | 52.4%
CC(=O)OC[C@H]1O[C@@H](O[C@H]2C[C@]3(C)[C@H](C[C@@H](O)[C@@H]4[C@@H]([C@]5(C)CC[C@@H](C(C)(C)O)O5)CC[C@]43C)[C@@]3(C)CC[C@H](O)C(C)(C)[C@H]23)[C@H](O[C@@H]2O[C@H](C)[C@@H](O)[C@H](O)[C@@H]2O)[C@@H](O)[C@@H]1O [VINA-GINSENOSIDE R1] | 45.6% | – | – | 29% | 47 µM | – | – | 51.7% | – | 33.1% | 71.5% | – | 89.8% | – | 57% | –

— ChEMBL document CHEMBL1150813, “Triterpene saponins from Vietnamese ginseng (Panax vietnamensis) and their hepatocytoprotective activity” (J Nat Prod, 2001)
